Laboratory results: ChEMBL document CHEMBL1126599, “Specific sequestering agents for the actinides. 21. Synthesis and initial biological testing of octadentate mixed catecholate-hydroxypyridinonate ligands” (J Med Chem, 1993)

Assays:
Mus musculus [1] = assay: Percent of injected 238-Plutonium(IV) in mice liver at 24 hr (orally administered); assay type: ADME, organism-based; conditions: in vivo, po
Method in brief: (§1)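 Mice were fasted 18 h and given plutonium(IV)-238 citrate iv. At 3 min, ligand at 30 μmol kg-1 in 0.14 M NaCl was given by gastric intubation, with a little food at 4 h. Urine (0–4 h, 4–24 h) and feces were collected per five-mouse group in a metabolic cage. Mice were killed at 24 h. Tissue and GI Pu was expressed as % injected dose, normalized to 100% recovery. Kidneys and excreta were pooled per group. Fasted controls were included.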

[2] = Removal of 238-Plutonium(IV) in urine after 0-4 hr (orally administered); assay type: ADME, tissue-based; conditions: po; method in brief: as §1
[3] = Removal of 238-Plutonium(IV) in urine after 0-4 h; assay type: ADME, tissue-based
Method in brief: (§2)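 Mice received plutonium(IV)-238 citrate iv. At 1 h, normally fed mice got ligand at 30 μmol kg-1 in 0.14 M NaCl by ip injection, then water only. Each five-mouse group was housed in one metabolic cage to collect urine and feces. Mice were killed at 24 h. Pu was expressed as % of injected dose, normalized to 100% recovery. Kidneys and excreta were pooled per group. Saline-injected controls were killed at 24 h.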

Mus musculus [4] = assay: Percent of injected 238-Plutonium(IV) in mice whole body at 24 hr (orally administered); assay type: ADME, organism-based; conditions: in vivo, po; method in brief: as §1
[5] = Removal of 238-Plutonium(IV) in gastrointestinal (GI) contents at 24 hr (orally administered); assay type: ADME; conditions: po; method in brief: as §1
Mus musculus [6] = assay: Percent of injected 238-Plutonium(IV) in mice kidneys at 24 hr (orally administered); assay type: ADME, organism-based, Kidney; conditions: in vivo, po; method in brief: as §1
Mus musculus [7] = organism: Mus musculus; assay: Percent of injected 238-Plutonium(IV) in mice soft tissue at 24 h; assay type: ADME, organism-based; conditions: in vivo; method in brief: as §2
Mus musculus [8] = organism: Mus musculus; assay: Percent of injected 238-Plutonium(IV) in mice skeleton at 24 h; assay type: ADME, organism-based; conditions: in vivo; method in brief: as §2
[9] = Removal of 238-Plutonium(IV) in gastrointestinal (GI) contents at 24 h; assay type: ADME; method in brief: as §2
Mus musculus [10] = organism: Mus musculus; assay: Percent of injected 238-Plutonium(IV) in mice kidneys at 24 h; assay type: ADME, organism-based, Kidney; conditions: in vivo; method in brief: as §2
Mus musculus [11] = assay: Percent of injected 238-Plutonium(IV) in mice skeleton at 24 hr (orally administered); assay type: ADME, organism-based; conditions: in vivo, po; method in brief: as §1
Mus musculus [12] = organism: Mus musculus; assay: Percent of injected 238-Plutonium(IV) in mice whole body at 24 h; assay type: ADME, organism-based; conditions: in vivo; method in brief: as §2
Mus musculus [13] = assay: Percent of injected 238-Plutonium(IV) in mice soft tissue at 24 hr (orally administered); assay type: ADME, organism-based; conditions: in vivo, po; method in brief: as §1
[14] = Removal of 238-Plutonium(IV) in urine after 4-24 h; assay type: ADME, tissue-based; method in brief: as §2
[15] = Removal of 238-Plutonium(IV) in feces at 24 h; assay type: ADME; method in brief: as §2
[16] = Removal of 238-Plutonium(IV) in urine after 0-24 hr (orally administered); assay type: ADME, tissue-based; conditions: po; in the assay text read “4-24 hr” for “0-24 hr”; method in brief: as §1
[17] = Removal of 238-Plutonium(IV) in feces at 24 hr (orally administered); assay type: ADME; conditions: po; method in brief: as §1
Mus musculus [18] = organism: Mus musculus; assay: Percent of injected 238-Plutonium(IV) in mice liver at 24 h; assay type: ADME, organism-based; conditions: in vivo; method in brief: as §2
[19] = Removal of 238-Plutonium(IV) in urine at 0-4 hr (orally administered); assay type: ADME, tissue-based; conditions: po; method in brief: as §1
[20] = Removal of 238-Plutonium(IV) in urine at 4-24 hr (orally administered); assay type: ADME, tissue-based; conditions: po; method in brief: as §1
Mus musculus [21] = assay: Percent of injected 238-Plutonium(IV) in mice kidney at 24 hr (orally administered); assay type: ADME, organism-based; conditions: in vivo, po; method in brief: as §1
[22] = Removal of 238-Plutonium(IV) in urine after 4-24 hr (orally administered); assay type: ADME, tissue-based; conditions: po; method in brief: as §1
[23] = Removal of 238-Plutonium(IV) in urine after 0-24 h; assay type: ADME, tissue-based; method in brief: as §2
[24] = Removal of 238-Plutonium(IV) in urine 4-24 hr (orally administered); assay type: ADME; conditions: po; method in brief: as §1
[25] = Removal of 238-Plutonium(IV) in urine 0-4 h (orally administered); assay type: ADME; conditions: po; method in brief: as §1

| Structure (SMILES) | ID (Mus musculus [1]) [%] | ID [2] [%] | ID [3] [%] | ID (Mus musculus [4]) [%] | ID [5] [%] | ID (Mus musculus [6]) [%] | ID (Mus musculus [7]) [%] | ID (Mus musculus [8]) [%] | ID [9] [%] | ID (Mus musculus [10]) [%] | ID (Mus musculus [11]) [%] | ID (Mus musculus [12]) [%] | ID (Mus musculus [13]) [%] | ID [14] [%] | ID [15] [%] | ID [17] [%] | ID (Mus musculus [18]) [%] | also measured |
| --- | --- | --- | --- | --- | --- | --- | --- | --- | --- | --- | --- | --- | --- | --- | --- | --- | --- | --- |
| O=C(NCCCN(CCCCN(CCCNC(=O)c1cccc(O)c1O)C(=O)c1cccc(=O)n1O)C(=O)c1cccc(O)c1O)c1cccc(O)c1O | 43 | 8.3 | 9.1 | 82 | 1.8 | 3 | 4 | 13 | 12 | 3.1 | 30 | 33 | 4.5 | 3.1 | 43 | 4.5 | 12 | ID [16]: 2.3% |
| O=C(O)c1ccc(C(=O)NCCCN(CCCCN(CCCNC(=O)c2ccc(C(=O)O)c(O)c2O)C(=O)c2ccc(C(=O)O)c(O)c2O)C(=O)c2ccc(C(=O)O)c(O)c2O)c(O)c1O | 19 | – | 44 | 56 | 1 | 1.5 | 4.8 | 11 | 12 | 2.6 | 32 | 29 | 3.9 | 4.6 | 4.8 | 3.3 | 11 | ID [19]: 30%; ID [20]: 9.5% |
| O=C(NCCCN(CCCCN(CCCNC(=O)c1cc(S(=O)(=O)O)cc(O)c1O)C(=O)c1cc(S(=O)(=O)O)cc(O)c1O)C(=O)c1cc(S(=O)(=O)O)cc(O)c1O)c1cc(S(=O)(=O)O)cc(O)c1O | – | – | 58 | – | – | – | 2.8 | 6.7 | 2.9 | 0.9 | – | 35 | – | 4 | 0.4 | – | 25 | – |
| O=C(NCCCN(CCCCN(CCCNC(=O)c1cccc(=O)n1O)C(=O)c1cccc(=O)n1O)C(=O)c1cccc(=O)n1O)c1cccc(=O)n1O | 11 | 23 | 23 | 24 | 1.4 | – | 1.6 | 7.5 | 36 | 0.2 | 12 | 18 | 1.3 | 2 | 21 | 50 | 8.9 | ID (Mus musculus [21]): 0.1%; ID [22]: 2.7% |
| O=C(NCCCN(CCCCN(CCCNC(=O)c1cccc(O)c1O)C(=O)c1cccc(O)c1O)C(=O)c1cccc(O)c1O)c1cccc(O)c1O | – | – | – | – | – | – | 5.1 | 18 | 8.6 | 4.3 | – | 53 | – | – | 28 | – | 26 | ID [23]: 9.4% |
| O=C(NCCCN(CCCCN(CCCNC(=O)c1cccc(O)c1O)C(=O)c1cccc(=O)n1O)C(=O)c1cccc(=O)n1O)c1cccc(O)c1O | 35 | – | 7.9 | 68 | 1.9 | 3.3 | 2.4 | 12 | 20 | 2 | 26 | 37 | 4.7 | 4.1 | 31 | 13 | 21 | ID [24]: 4%; ID [25]: 12% |
